In ChEMBL document CHEMBL1145596 (Bioorg Med Chem Lett, 2008):
Converted amounts (≈) assume the structure as drawn.

Experiments:
[1] = target: T1, ATP-dependent translocase ABCB1 (Homo sapiens, UniProt P08183); assay: Reversal of P-glycoprotein-mediated multidrug resistance in human MDR1 gene transfected mouse L5178Y cells assessed as fluorescence activity ratio at 4 ug/ml by flow cytometry; type: cell-based
[2] = Dissociation constant, pKa of the compound; type: physicochemical
[3] = Lipophilicity, log P of the compound; type: physicochemical; settings: octanol/water
Procedure, shortened: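 LogP computed for the unprotonated molecule with a commercial software package. Not measured experimentally.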

[4] = target: T1, ATP-dependent translocase ABCB1; assay: Reversal of P-glycoprotein-mediated multidrug resistance in human MDR1 gene transfected mouse L5178Y cells assessed as fluorescence activity ratio at 40 ug/ml by flow cytometry; type: cell-based
L5178Y [5] = assay: Cytocidal activity against human MDR1 gene transfected mouse L5178Y cells after 48 hrs by MTT method; type: functional; settings: read-out: ID50 (the source's name)
Procedure, shortened: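 Cells incubated with a range of compound concentrations for 48 h at 37 °C. Viability read by MTT. ID50 derived from the curves. Values are means of duplicate experiments.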

[6] = target: T1, ATP-dependent translocase ABCB1; assay: Reversal of P-glycoprotein-mediated multidrug resistance in human MDR1 gene transfected human Colo 320 cells assessed as fluorescence activity ratio at 0.4 ug/ml by flow cytometry; type: cell-based
Procedure, shortened: (§1)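 Colo320/MDR1 cells run as for the L5178 rhodamine 123 assay: compound preincubation 10 min at room temperature, then rhodamine 123 (final 5.2 μM) for 20 min at 37 °C. Monolayers detached with 0.25% trypsin for 2–3 min before flow cytometry. FAR taken as the treated/untreated fluorescence ratio in MDR cells over that in parental cells.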

[7] = target: T1, ATP-dependent translocase ABCB1; assay: Reversal of P-glycoprotein-mediated multidrug resistance in human MDR1 gene transfected human Colo 320 cells assessed as fluorescence activity ratio at 4 ug/ml by flow cytometry; type: cell-based; procedure, shortened: as §1
[8] = target: T1, ATP-dependent translocase ABCB1; assay: Reversal of P-glycoprotein-mediated multidrug resistance in human MDR1 gene transfected mouse L5178Y cells assessed as fluorescence activity ratio at 0.4 ug/ml by flow cytometry; type: cell-based
Procedure, shortened: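 L5178 MDR1-transfected cells and parental cells grown in McCoy's 5A with 10% heat-inactivated horse serum, L-glutamine and antibiotics. Compound in DMSO added to cell aliquots for 10 min at room temperature. Rhodamine 123 then added (final 5.2 μM) for 20 min at 37 °C. Cells washed twice, resuspended in PBS pH 7.4, read by flow cytometry. FAR = (treated/untreated MDR) ÷ (treated/untreated parental).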

L5178Y [9] = assay: Toxicity in human MDR1 gene transfected mouse L5178Y cells at 40 ug/ml; type: cell-based

T1 sequence (P08183 whole entry): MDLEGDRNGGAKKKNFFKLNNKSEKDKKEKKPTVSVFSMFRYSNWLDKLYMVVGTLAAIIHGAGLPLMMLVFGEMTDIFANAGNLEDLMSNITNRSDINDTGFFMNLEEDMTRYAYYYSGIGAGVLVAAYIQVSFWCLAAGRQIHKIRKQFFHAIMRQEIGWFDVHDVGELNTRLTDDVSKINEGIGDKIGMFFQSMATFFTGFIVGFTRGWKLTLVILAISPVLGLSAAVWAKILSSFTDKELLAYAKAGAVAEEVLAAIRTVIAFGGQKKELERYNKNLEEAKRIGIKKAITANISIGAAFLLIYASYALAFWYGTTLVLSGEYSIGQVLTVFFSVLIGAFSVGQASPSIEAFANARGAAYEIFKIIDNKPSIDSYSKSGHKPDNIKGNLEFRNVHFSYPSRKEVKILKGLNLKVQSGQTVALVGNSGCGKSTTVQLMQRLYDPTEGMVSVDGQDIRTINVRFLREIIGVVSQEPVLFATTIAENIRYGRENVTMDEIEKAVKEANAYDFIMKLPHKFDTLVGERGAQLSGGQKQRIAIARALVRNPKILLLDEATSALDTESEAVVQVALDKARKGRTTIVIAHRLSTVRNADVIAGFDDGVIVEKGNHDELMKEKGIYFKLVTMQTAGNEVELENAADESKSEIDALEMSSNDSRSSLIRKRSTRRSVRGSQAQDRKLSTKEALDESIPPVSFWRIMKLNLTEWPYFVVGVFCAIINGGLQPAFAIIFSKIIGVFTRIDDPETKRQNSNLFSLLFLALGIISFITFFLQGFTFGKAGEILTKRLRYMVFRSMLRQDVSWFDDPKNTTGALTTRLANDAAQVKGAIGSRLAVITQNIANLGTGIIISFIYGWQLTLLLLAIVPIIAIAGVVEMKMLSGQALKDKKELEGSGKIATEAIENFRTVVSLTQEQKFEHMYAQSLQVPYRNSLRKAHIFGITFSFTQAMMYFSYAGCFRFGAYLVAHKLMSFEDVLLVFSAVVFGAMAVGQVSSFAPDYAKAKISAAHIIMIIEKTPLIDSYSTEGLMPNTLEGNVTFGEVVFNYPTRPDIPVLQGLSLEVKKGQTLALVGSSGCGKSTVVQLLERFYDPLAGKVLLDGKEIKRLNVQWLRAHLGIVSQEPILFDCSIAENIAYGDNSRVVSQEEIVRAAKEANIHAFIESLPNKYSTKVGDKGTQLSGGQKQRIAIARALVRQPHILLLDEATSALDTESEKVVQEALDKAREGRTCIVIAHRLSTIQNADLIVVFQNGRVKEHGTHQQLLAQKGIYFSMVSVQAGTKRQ

SMILES	Ratio [1]	pKa [2]	LogP [3]	Ratio [4]	IC50 (L5178Y [5])	LogP ([3]; read-out: LogP)	further results
CCN(CC)CCOc1ccc(C(=O)N2C/C(=C\c3ccc([N+](=O)[O-])cc3)C(=O)/C(=C/c3ccc([N+](=O)[O-])cc3)C2)cc1.Cl	77.5	10.8	5.27	14.1			
Cl.O=C1/C(=C/c2ccc(Cl)cc2)CN(C(=O)c2ccc(OCCN3CCCCC3)cc2)C/C1=C\c1ccc(Cl)cc1	157	11.1	6.86	133	4.17 µg/mL		
Cl.O=C1/C(=C/c2ccc([N+](=O)[O-])cc2)CN(C(=O)c2ccc(OCCN3CCCCC3)cc2)C/C1=C\c1ccc([N+](=O)[O-])cc1	145	11.1	5.42	51.5	2.15 µg/mL		
COc1ccc(CCN(C)CCC[C@](C#N)(c2ccc(OC)c(OC)c2)C(C)C)cc1OC					42 µg/mL (≈ 92.4 µM)		
CC[N+](C)(CC)CCOc1ccc(C(=O)N2C/C(=C\c3ccccc3)C(=O)/C(=C/c3ccccc3)C2)cc1.[I-]	1.37			1.05		1.37	
Cl.O=C1/C(=C/c2ccccc2)CN(C(=O)c2ccc(OCCN3CCOCC3)cc2)C/C1=C\c1ccccc1		8.5				4.64	
CCN(CC)CCOc1ccc(C(=O)N2C/C(=C\c3ccc(Cl)cc3)C(=O)/C(=C/c3ccc(Cl)cc3)C2)cc1.Cl	118	10.8	6.71	99.7	1.53 µg/mL		
Cl.O=C1/C(=C/c2ccc(Cl)cc2)CN(C(=O)c2ccc(OCCN3CCOCC3)cc2)C/C1=C\c1ccc(Cl)cc1	76	8.5		6.88		5.8	
Cc1ccc(/C=C2\CN(C(=O)c3ccc(OCCN4CCCCC4)cc3)C/C(=C\c3ccc(C)cc3)C2=O)cc1.Cl	179	11.1	6.4	146	2.83 µg/mL		Ratio [6]: 2.49; Ratio [7]: 10.8; Ratio [8]: 7.35
Cc1ccc(/C=C2\CN(C(=O)c3ccc(OCCN(C)C)cc3)C/C(=C\c3ccc(C)cc3)C2=O)cc1.Cl		10.7	5.5				Activity (L5178Y [9]): Toxic
O=C1/C(=C/c2ccc(Cl)cc2)CNC/C1=C\c1ccc(Cl)cc1	1.25		4.71	0.91			
CC[N+](C)(CC)CCOc1ccc(C(=O)N2C/C(=C\c3ccc(Cl)cc3)C(=O)/C(=C/c3ccc(Cl)cc3)C2)cc1.[I-]	1.21			1.85		2.73	
O=C1/C(=C/c2ccc([N+](=O)[O-])cc2)CNC/C1=C\c1ccc([N+](=O)[O-])cc1			3.27				
CN(C)CCOc1ccc(C(=O)N2C/C(=C\c3ccccc3)C(=O)/C(=C/c3ccccc3)C2)cc1.Cl	45.5	10.7	4.6	51.6			
CC[N+](C)(CC)CCOc1ccc(C(=O)N2C/C(=C\c3ccc(C)cc3)C(=O)/C(=C/c3ccc(C)cc3)C2)cc1.[I-]	1.93			114		2.27	
Cc1ccc(/C=C2\CN(C(=O)c3ccc(OCCN4CCOCC4)cc3)C/C(=C\c3ccc(C)cc3)C2=O)cc1.Cl		8.5				5.34	
CCN(CC)CCOc1ccc(C(=O)N2C/C(=C\c3ccc(C)cc3)C(=O)/C(=C/c3ccc(C)cc3)C2)cc1.Cl	106	10.8	6.25	66.6	1.56 µg/mL		
O=C1/C(=C/c2ccccc2)CNC/C1=C\c1ccccc1	1.58		3.38	2			
Cc1ccc(/C=C2\CNC/C(=C\c3ccc(C)cc3)C2=O)cc1	3.26		4.25	4.03			Ratio [6]: 1.24; Ratio [7]: 2.42; Ratio [8]: 1
CN(C)CCOc1ccc(C(=O)N2C/C(=C\c3ccc(Cl)cc3)C(=O)/C(=C/c3ccc(Cl)cc3)C2)cc1.Cl		10.7	5.95				
CC[N+](C)(CC)CCOc1ccc(C(=O)N2C/C(=C\c3ccc([N+](=O)[O-])cc3)C(=O)/C(=C/c3ccc([N+](=O)[O-])cc3)C2)cc1.[I-]	1.03			1.22		1.3	
Cl.O=C1/C(=C/c2ccccc2)CN(C(=O)c2ccc(OCCN3CCCCC3)cc2)C/C1=C\c1ccccc1		11.1	5.51		3.28 µg/mL		
Cl.O=C1/C(=C/c2ccc([N+](=O)[O-])cc2)CN(C(=O)c2ccc(OCCN3CCOCC3)cc2)C/C1=C\c1ccc([N+](=O)[O-])cc1		8.5				4.36	
CN(C)CCOc1ccc(C(=O)N2C/C(=C\c3ccc([N+](=O)[O-])cc3)C(=O)/C(=C/c3ccc([N+](=O)[O-])cc3)C2)cc1.Cl		10.7				4.52	
CCN(CC)CCOc1ccc(C(=O)N2C/C(=C\c3ccccc3)C(=O)/C(=C/c3ccccc3)C2)cc1.Cl		10.8	5.35		3.27 µg/mL		
